Measurements from different studies.
Target: Inhibitor of nuclear factor kappa-B kinase subunit epsilon (IKBKE, Homo sapiens, UniProt Q14164)
Read-out: enzyme activity
Sequence (Q14164 1-716, as in one of the studies): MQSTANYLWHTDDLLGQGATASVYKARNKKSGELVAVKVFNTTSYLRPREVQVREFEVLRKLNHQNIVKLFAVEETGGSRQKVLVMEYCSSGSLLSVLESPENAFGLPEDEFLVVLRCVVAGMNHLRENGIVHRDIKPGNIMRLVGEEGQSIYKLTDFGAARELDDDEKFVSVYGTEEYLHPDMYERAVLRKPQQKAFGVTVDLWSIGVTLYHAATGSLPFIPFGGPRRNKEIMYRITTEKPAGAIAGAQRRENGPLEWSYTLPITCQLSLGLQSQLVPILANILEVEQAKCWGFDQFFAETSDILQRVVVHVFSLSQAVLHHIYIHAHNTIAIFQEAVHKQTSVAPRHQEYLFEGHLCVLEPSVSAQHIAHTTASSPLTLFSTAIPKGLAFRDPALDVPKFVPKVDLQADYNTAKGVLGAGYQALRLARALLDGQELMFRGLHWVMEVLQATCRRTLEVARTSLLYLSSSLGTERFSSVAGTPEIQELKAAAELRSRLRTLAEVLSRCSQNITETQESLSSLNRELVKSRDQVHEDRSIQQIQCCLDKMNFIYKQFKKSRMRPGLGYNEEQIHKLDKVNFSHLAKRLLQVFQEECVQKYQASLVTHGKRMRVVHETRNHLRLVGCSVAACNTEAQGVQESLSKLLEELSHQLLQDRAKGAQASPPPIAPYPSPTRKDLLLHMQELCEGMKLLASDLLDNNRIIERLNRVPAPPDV

SMILES | test | conditions | remaining activity
O=C1NC(=O)c2cc(Nc3ccc(F)cc3)c(Nc3ccc(F)cc3)cc21 | inhibitor | 0.5 µM | 100%
O=C(NCCCNc1nc(Nc2cccc(NC(=O)N3CCCC3)c2)ncc1I)c1cccs1 | inhibitor, radiometric | 1 µM | 2%
CC(C)(O)[C@H]1CC[C@H](Nc2ccc3ncc(-c4cccc(C(F)(F)F)c4)n3n2)CC1 | inhibitor | 1 µM | 90.2%
Brc1cnc(Nc2cccc(CN3CCOCC3)c2)nc1NCCc1c[nH]cn1 | inhibitor, radiometric | 1 µM | 36%
Cn1c(=O)n(-c2ccc(C(C)(C)C#N)cc2)c2c3cc(-c4cnc5ccccc5c4)ccc3ncc21 | inhibitor | 10 µM | 86%
O=C(Nc1cnn(-c2csc(C(=O)NC3COC3)c2)c1)Nc1c(F)cccc1Cl | inhibitor | 5 µM | 96.8%
COc1cc(Nc2cnc(C#N)c(O[C@H](C)CN(C)C)n2)ncc1-c1cnn(C)c1 | inhibitor, radiometric | 1 µM | 78%
Nc1ncnc2occ(-c3ccc(NC(=O)Nc4cc(C(F)(F)F)ccc4F)cc3)c12 | inhibitor | 20 µM | 12%
O=c1c2ccccc2[nH]c(=S)n1CCN1CCC(=C(c2ccc(F)cc2)c2ccc(F)cc2)CC1 | inhibitor | 0.5 µM | 101%
NS(=O)(=O)c1ccc(CNc2nc(Nc3cccc(NC(=O)N4CCCC4)c3)ncc2Br)cc1 | inhibitor, radiometric | 1 µM | 35%
Cc1ccc(C(=O)Nc2ccc(CN3CCN(C)CC3)c(C(F)(F)F)c2)cc1C#Cc1cnc2cccnn12 | inhibitor | 23.5 nM | 99%
c1cc(CN2CCOCC2)cc(Nc2ncc(C3CC3)c(NCCc3c[nH]cn3)n2)c1 | inhibitor, radiometric | 1 µM | 55%
Clc1ccc(Nc2nnc(Cc3ccncc3)c3ccccc23)cc1 | – | 0.5 µM | 95.7%
O=C(NCCCNc1nc(Nc2cccc(NC(=O)N3CCCC3)c2)ncc1C1CC1)C1CCC1 | inhibitor, radiometric | 1 µM | 3%
CC(C)(C)c1nc2c(s1)c1nc(N)ncc1c1ccc(NS(=O)(=O)c3c(F)cccc3F)c(F)c12 | inhibitor, radiometric | 1 µM | 90%
